# ChEMBL document CHEMBL1275379, “Indazolylpyrazolopyrimidine as highly potent B-Raf inhibitors with in vivo activity” (J Med Chem, 2010)
# The source made the active and inactive calls. No cut-off for these calls is given here.
# Experiments:
# [1] = biological target: RAF proto-oncogene serine/threonine-protein kinase (Homo sapiens, UniProt P04049); conditions: 1 uM
# [2] = biological target: Vascular endothelial growth factor receptor 1 (Homo sapiens) (UniProt P17948); test: Inhibition of FLT1 at 1 uM
# [3] = biological target: MAP kinase-activated protein kinase 2 (Homo sapiens) (UniProt P49137); test: Inhibition of MAPKAPK2 at 1 uM
# [4] = Clearance in nude mouse; type: ADME, organism-based; conditions: in vivo
# [5] = biological target: Proto-oncogene tyrosine-protein kinase Src (Homo sapiens) (UniProt P12931); conditions: 1 uM
# [6] = Drug level in tumor tissue of human A375 cells xenografted nude mouse at 25 mg/kg, po after 24 hrs; type: ADME, organism-based, Neoplasm, A-375; set-up: dose 25 mg/kg, route oral; conditions: read-out: Drug uptake
# [7] = biological target: Serine/threonine-protein kinase pim-1 (Homo sapiens) (UniProt P11309); test: Inhibition of PIM1 at 1 uM
# [8] = Inhibition of MAP3K at 1 uM
# [9] = biological target: Inhibitor of nuclear factor kappa-B kinase subunit beta (Homo sapiens) (UniProt O14920); test: Inhibition of IKBKB at 1 uM
# [10] = test system: Mus musculus; test: Inhibition of BRAF-mediated ERK phosphorylation in human A375 cells xenografted nude mouse at 10 mg/kg, po QD; type: functional, organism-based; set-up: dose 10 mg/kg; conditions: A-375
# In short: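 Nude mice bearing A375 xenografts received an oral 10 mg/kg dose once daily. Tumours were taken from treated and untreated animals 6 h after the first dose, and ERK phosphorylation in tumour tissue was measured.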
# [11] = biological target: Vascular endothelial growth factor receptor 3 (Homo sapiens) (UniProt P35916); test: Inhibition of FLT4 at 1 uM
# [12] = test system: COLO 205; test: Antitumor activity against human COLO205 cells xenografted in nude mouse assessed as tumor growth inhibition at 7.5 mg/kg, po; type: functional, organism-based; set-up: dose 7.5 mg/kg
# [13] = Inhibition of RPS6K at 1 uM
# [14] = test system: Mus musculus; test: Toxicity in human A375 cells xenografted nude mouse; type: organism-based, A-375; conditions: in vivo
# [15] = Drug level in plasma of human A375 cells xenografted nude mouse at 25 mg/kg, po after 24 hrs; type: ADME, organism-based, A-375; set-up: dose 25 mg/kg, route oral; conditions: read-out: Drug uptake
# [16] = biological target: Protein kinase C beta type (Homo sapiens) (UniProt P05771); test: Inhibition of PRKCB1 at 1 uM
# [17] = biological target: T1, Serine/threonine-protein kinase B-raf (Homo sapiens, UniProt P15056); test: Inhibition of BRAF
# [18] = biological target: T1, Serine/threonine-protein kinase B-raf; test: Inhibition of BRAF at 1 uM
# [19] = biological target: Protein kinase C delta type (Homo sapiens) (UniProt Q05655); test: Inhibition of PRKCD at 1 uM
# [20] = biological target: Protein kinase C gamma type (Homo sapiens) (UniProt P05129); test: Inhibition of PRKCG at 1 uM
# [21] = biological target: Protein kinase C beta type (Homo sapiens) (UniProt P05771); test: Inhibition of PRKCB2 at 1 uM
# [22] = Oral bioavailability in nude mouse at 10 mg/kg; type: ADME, organism-based; conditions: in vivo, read-out: Activity
# [23] = biological target: Tyrosine-protein kinase Yes (Homo sapiens, UniProt P07947); conditions: 1 uM
# [24] = biological target: Ephrin type-A receptor 1 (Homo sapiens) (UniProt P21709); test: Inhibition of EPHA1 at 1 uM
# [25] = biological target: Angiopoietin-1 receptor (Homo sapiens, UniProt Q02763); test: Inhibition of TEK
# [26] = AUC (infinity) in nude mouse at 10 mg/kg, po; type: ADME, organism-based; set-up: time infinity, dose 10 mg/kg, route oral; conditions: plasma
# [27] = biological target: Receptor tyrosine-protein kinase erbB-2 (Homo sapiens) (UniProt P04626); test: Inhibition of ERBB2 at 1 uM
# [28] = test system: A-375; test: Antitumor activity against human A375 cells xenografted in nude mouse assessed as tumor growth inhibition at 7.5 mg/kg, po; type: functional; conditions: read-out: TGI
# In short: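 A375 xenografts in nude mice dosed orally once daily; n = 10 per arm; tumour size measured by caliper at set times; error shown as standard deviation.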
# [29] = biological target: Receptor-type tyrosine-protein kinase FLT3 (Homo sapiens) (UniProt P36888); test: Inhibition of FLT3 at 1 uM
# [30] = biological target: Protein kinase C alpha (Homo sapiens) (UniProt P17252); test: Inhibition of PRKCA at 1 uM
# [31] = biological target: Mitogen-activated protein kinase 3 (Homo sapiens) (UniProt P27361); test: Inhibition of MAPK3 at 1 uM
# [32] = biological target: Ephrin type-A receptor 1 (Homo sapiens, UniProt P21709); test: Inhibition of EPHA1
# [33] = biological target: RAC-alpha serine/threonine-protein kinase (Homo sapiens) (UniProt P31749); test: Inhibition of AKT1 at 1 uM
# [34] = biological target: Serine/threonine-protein kinase Chk1 (Homo sapiens) (UniProt O14757); test: Inhibition of CHEK1 at 1 uM
# [35] = biological target: Fibroblast growth factor receptor 1 (Homo sapiens) (UniProt P11362); test: Inhibition of FGFR1 at 1 uM
structure (smiles),measurement,setting,value
CN1C[C@@H]2C[C@H]1CN2c1cc(F)c(-c2ccnc3c(-c4cccc5[nH]ncc45)c(-c4ccncc4)nn23)c(F)c1,inhibition,[1],88%
same,inhibition,[2],14%
same,inhibition,[3],-1%
same,clearance,[4],23 mL/min/kg
same,inhibition,[5],77%
same,concentration at 24 h,[6],6.1 µM
same,inhibition,[7],5%
same,inhibition,[8],4%
same,inhibition,[9],5%
same,inhibition,[10],Active
same,inhibition,[11],17%
same,TGI,[12],Active
same,inhibition,[13],14%
same,Activity,[14],Non-toxic
same,concentration at 24 h,[15],0.06 µM
same,inhibition,[16],39%
same,IC50,[17],0.16 nM
same,inhibition,[18],100%
same,inhibition,[19],10%
same,inhibition,[20],15%
same,inhibition,[21],51%
same,bioavailability,[22],54%
same,inhibition,[23],68%
same,inhibition,[24],84%
same,IC50,[25],293 nM
same,AUC(0-inf),[26],4000 ng·h/mL
same,inhibition,[27],37%
same,inhibition in vivo at 7.5 mg/kg,[28],39%
same,inhibition,[29],23%
same,inhibition,[30],9%
same,inhibition,[31],5%
same,IC50,[32],95.3 nM
same,inhibition,[33],5%
same,inhibition,[34],0%
same,inhibition,[35],63%
